Data on six compounds can be found in paper PMC10925177 (bioRxiv, 2024).

The structures appear in SMILES notation.

For experiment [1], the target named is T1, G9a (Homo sapiens, UniProt Q96KQ7).
T1 sequence (Q96KQ7 1-1210): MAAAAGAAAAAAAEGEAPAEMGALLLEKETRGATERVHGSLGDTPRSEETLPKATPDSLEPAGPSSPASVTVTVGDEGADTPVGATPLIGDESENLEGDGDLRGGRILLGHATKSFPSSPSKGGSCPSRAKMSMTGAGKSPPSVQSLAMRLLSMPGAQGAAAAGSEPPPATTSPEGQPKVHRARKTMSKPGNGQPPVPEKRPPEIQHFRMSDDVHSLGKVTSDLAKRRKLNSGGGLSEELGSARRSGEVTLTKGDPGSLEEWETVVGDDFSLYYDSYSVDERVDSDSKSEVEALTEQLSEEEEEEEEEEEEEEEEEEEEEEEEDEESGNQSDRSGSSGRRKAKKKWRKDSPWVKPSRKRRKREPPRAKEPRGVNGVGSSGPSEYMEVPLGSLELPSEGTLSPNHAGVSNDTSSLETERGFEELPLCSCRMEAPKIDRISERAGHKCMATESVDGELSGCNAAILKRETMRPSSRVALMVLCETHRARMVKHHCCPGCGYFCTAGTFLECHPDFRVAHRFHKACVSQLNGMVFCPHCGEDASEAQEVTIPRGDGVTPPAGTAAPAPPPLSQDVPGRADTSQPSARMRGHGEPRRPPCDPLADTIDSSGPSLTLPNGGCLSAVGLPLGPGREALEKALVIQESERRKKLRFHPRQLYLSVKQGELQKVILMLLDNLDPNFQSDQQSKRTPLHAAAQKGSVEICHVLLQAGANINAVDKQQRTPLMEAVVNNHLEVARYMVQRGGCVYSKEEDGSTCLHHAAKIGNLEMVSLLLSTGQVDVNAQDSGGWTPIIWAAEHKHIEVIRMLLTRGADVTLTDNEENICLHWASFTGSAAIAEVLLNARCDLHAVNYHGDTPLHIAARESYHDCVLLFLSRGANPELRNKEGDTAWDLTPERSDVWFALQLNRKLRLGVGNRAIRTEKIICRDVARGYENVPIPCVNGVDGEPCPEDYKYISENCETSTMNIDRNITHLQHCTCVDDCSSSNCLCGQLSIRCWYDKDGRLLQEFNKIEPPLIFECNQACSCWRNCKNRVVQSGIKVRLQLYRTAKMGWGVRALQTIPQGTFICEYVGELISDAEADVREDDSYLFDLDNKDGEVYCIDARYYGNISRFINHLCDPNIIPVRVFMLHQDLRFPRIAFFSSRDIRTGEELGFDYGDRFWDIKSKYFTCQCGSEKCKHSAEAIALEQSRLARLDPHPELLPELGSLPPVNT
Briefly: Western blot of G9a protein levels in cancer cells. In kind it is cell-based. Conditions: 24 h, WB. A digest of the protocol: (§1)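 Cells (22Rv1, K562, H1299) were treated for 24 h at the indicated concentrations; 22Rv1 time courses were run at 3 μM. Cells were lysed in RIPA with protease inhibitors, and 10–30 μg of protein was resolved by SDS-PAGE and transferred to PVDF. Blots were probed overnight at 4 °C, with vinculin/β-actin as loading controls. Band intensity was normalised to DMSO, with n = 2 independent experiments (mean ± SD).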
Background: Immunoblotting shows a protein as a band on a membrane.

For experiment [2], the target named is T2, GLP (Homo sapiens, UniProt Q9H9B1).
T2 sequence (Q9H9B1 1-1298): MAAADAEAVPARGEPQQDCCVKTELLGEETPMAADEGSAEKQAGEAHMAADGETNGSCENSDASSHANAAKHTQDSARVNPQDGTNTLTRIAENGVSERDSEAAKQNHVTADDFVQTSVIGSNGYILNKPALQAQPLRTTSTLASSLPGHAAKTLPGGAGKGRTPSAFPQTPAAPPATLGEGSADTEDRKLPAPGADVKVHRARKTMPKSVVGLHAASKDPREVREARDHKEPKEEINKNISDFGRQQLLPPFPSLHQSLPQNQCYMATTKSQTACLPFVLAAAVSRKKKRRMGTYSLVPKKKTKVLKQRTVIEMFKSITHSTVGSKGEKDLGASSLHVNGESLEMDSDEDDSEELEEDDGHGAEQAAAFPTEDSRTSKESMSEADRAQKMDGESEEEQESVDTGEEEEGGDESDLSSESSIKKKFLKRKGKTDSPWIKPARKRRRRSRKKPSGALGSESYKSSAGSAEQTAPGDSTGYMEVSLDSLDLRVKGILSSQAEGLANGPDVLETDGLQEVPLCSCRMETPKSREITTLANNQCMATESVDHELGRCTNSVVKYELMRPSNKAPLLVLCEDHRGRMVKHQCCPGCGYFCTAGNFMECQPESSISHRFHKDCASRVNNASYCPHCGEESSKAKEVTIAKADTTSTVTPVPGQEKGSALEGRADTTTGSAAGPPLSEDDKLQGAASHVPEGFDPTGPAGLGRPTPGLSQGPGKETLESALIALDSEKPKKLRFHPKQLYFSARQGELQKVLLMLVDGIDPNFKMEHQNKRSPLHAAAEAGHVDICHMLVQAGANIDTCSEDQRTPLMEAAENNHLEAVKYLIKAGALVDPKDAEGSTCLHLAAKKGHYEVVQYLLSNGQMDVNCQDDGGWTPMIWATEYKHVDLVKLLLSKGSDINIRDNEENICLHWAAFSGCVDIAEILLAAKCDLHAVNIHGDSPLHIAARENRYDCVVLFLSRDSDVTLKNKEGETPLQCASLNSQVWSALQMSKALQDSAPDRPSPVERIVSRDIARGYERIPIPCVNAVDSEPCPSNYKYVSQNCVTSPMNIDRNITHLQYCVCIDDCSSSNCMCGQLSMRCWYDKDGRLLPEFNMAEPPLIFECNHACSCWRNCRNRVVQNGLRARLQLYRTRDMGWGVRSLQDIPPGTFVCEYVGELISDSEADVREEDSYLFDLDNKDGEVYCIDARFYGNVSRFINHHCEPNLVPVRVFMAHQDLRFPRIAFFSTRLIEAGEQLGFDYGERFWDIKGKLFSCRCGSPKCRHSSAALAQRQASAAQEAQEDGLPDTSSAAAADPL
Briefly: Western blot of GLP protein levels in cancer cells. In kind it is cell-based. The conditions noted are these: 24 h, WB. In a few lines: as §1

Experiment [3] has as its target T2, GLP. Briefly: GLP radioactive methyltransferase assay. The experiment is classed as biochemical. Conditions: indicated concentrations, duplicate (Figure 4C). A digest of the protocol: (§2)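 Enzyme activity was measured with a radioisotope-based MT HotSpot methyltransferase assay run by a contract laboratory. Test compounds were run at the indicated concentrations, in duplicate. Data are mean ± SD of the two duplicate experiments.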

The target in experiment [4] is T1, G9a. Briefly: G9a radioactive methyltransferase assay. Conditions: indicated concentrations, duplicate (Figure 4B). In kind it is biochemical. In a few lines:
as §2

The test system of a further experiment is GLP mRNA. Briefly: RT-qPCR of GLP mRNA in H1299 cells. Conditions: 3 μM, 24 h, normalized to DMSO. In kind it is cell-based. A digest of the protocol:
(§3)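 H1299 cells were treated with DMSO or test compound at 3 μM for 24 h. Total RNA was extracted and reverse-transcribed to cDNA. qPCR used gene-specific primers for G9a and GLP, and a GAPDH primer set was included.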

The test system of a further experiment is K562 cells. Briefly: Cell viability assay. In kind it is cell-based. The conditions noted are these: 7 days treatment, WST-8 (CCK-8). In a few lines:
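K562 cells were grown at 37 °C in 5% CO2 and exposed to serial dilutions of the test compound for 7 days. Viability was read with CCK-8 (WST-8) as absorbance at 450 nm, with 690 nm as reference. IC50 came from curve fitting. Values are mean ± SD from four independent biological experiments.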
On the technique in general: Tetrazolium dyes change colour on reduction, which living cells bring about.

In a further experiment the test system is G9a mRNA. Briefly: RT-qPCR of G9a mRNA in H1299 cells. The experiment is classed as cell-based. The conditions noted are these: 3 μM, 24 h, normalized to DMSO. In a few lines: as §3

`COc1cc2c(NC3CCN(CCCC(=O)NCCC(=O)N[C@H](C(=O)N4C[C@H](O)C[C@H]4C(=O)NCc4ccc(-c5scnc5C)cc4)C(C)(C)C)CC3)nc(N3CCC(F)(F)CC3)nc2cc1OCCCN1CCCC1` [Compound 1, (2S,4R)-1-((S)-2-(3-(4-(4-((2-(4,4-difluoropiperidin-1-yl)-6-methoxy-7-(3-(pyrrolidin-1-yl)propoxy)quinazolin-4-yl)amino)piperidin-1-yl)butanamido)propanamido)-3,3-dimethylbutanoyl)-4-hydroxy-N-(4-(4-methylthiazol-5-yl)benzyl)pyrrolidine-2-carboxamide]: at G9a [1] (22Rv1 cells, 0.3 or 3 μM), the “G9a degradation, in words” value is on record as “moderate”. In addition, at GLP [2] (22Rv1 cells, 0.3 or 3 μM), the “GLP degradation, in words” value was “moderate”.

As for `COc1cc2c(NC3CCN(CCCC(=O)NCCOCCC(=O)N[C@H](C(=O)N4C[C@H](O)C[C@H]4C(=O)NCc4ccc(-c5scnc5C)cc4)C(C)(C)C)CC3)nc(N3CCC(F)(F)CC3)nc2cc1OCCCN1CCCC1` [Compound 11, (2S,4R)-1-((S)-2-(3-(2-(4-(4-((2-(4,4-difluoropiperidin-1-yl)-6-methoxy-7-(3-(pyrrolidin-1-yl)propoxy)quinazolin-4-yl)amino)piperidin-1-yl)butanamido)ethoxy)propanamido)-3,3-dimethylbutanoyl)-4-hydroxy-N-(4-(4-methylthiazol-5-yl)benzyl)pyrrolidine-2-carboxamide], the “G9a degradation, in words” value at G9a [1] (22Rv1 cells, 0.3 or 3 μM) is “did not degrade”.

As for `COc1cc2c(NC3CCN(CCCC(=O)NCCOCCOCCC(=O)N[C@H](C(=O)N4C[C@H](O)C[C@H]4C(=O)NCc4ccc(-c5scnc5C)cc4)C(C)(C)C)CC3)nc(N3CCC(F)(F)CC3)nc2cc1OCCCN1CCCC1` [Compound 12, (2S,4R)-1-((S)-2-(tert-butyl)-17-(4-((2-(4,4-difluoropiperidin-1-yl)-6-methoxy-7-(3-(pyrrolidin-1-yl)propoxy)quinazolin-4-yl)amino)piperidin-1-yl)-4,14-dioxo-7,10-dioxa-3,13-diazaheptadecanoyl)-4-hydroxy-N-(4-(4-methylthiazol-5-yl)benzyl)pyrrolidine-2-carboxamide], on G9a [1] (22Rv1 cells, 0.3 or 3 μM), the “G9a degradation, in words” value is given as “little or no degradation”. Moreover, the “GLP degradation, in words” value at GLP [2] (22Rv1 cells, 0.3 or 3 μM) is given as “little or no degradation”.

In the case of `COc1cc2c(NC3CCN(CCCC(=O)NCCOCCOCCOCCC(=O)N[C@H](C(=O)N4C[C@H](O)C[C@H]4C(=O)NCc4ccc(-c5scnc5C)cc4)C(C)(C)C)CC3)nc(N3CCC(F)(F)CC3)nc2cc1OCCCN1CCCC1` [Compound 13, (2S,4R)-1-((S)-2-(tert-butyl)-20-(4-((2-(4,4-difluoropiperidin-1-yl)-6-methoxy-7-(3-(pyrrolidin-1-yl)propoxy)quinazolin-4-yl)amino)piperidin-1-yl)-4,17-dioxo-7,10,13-trioxa-3,16-diazaicosanoyl)-4-hydroxy-N-(4-(4-methylthiazol-5-yl)benzyl)pyrrolidine-2-carboxamide], the “G9a degradation, in words” value at G9a [1] (22Rv1 cells, 0.3 or 3 μM) was “little or no degradation”. Further, the “GLP degradation, in words” value at GLP [2] (22Rv1 cells, 0.3 or 3 μM) is “little or no degradation”.

On to `COc1cc2c(NC3CCN(CCCC(=O)NCCCCCCCCCCCC(=O)N[C@H](C(=O)N4C[C@@H](O)C[C@@H]4C(=O)NCc4ccc(-c5scnc5C)cc4)C(C)(C)C)CC3)nc(N3CCC(F)(F)CC3)nc2cc1OCCCN1CCCC1` [Compound 14, (2R,4S)-1-((S)-2-(12-(4-(4-((2-(4,4-difluoropiperidin-1-yl)-6-methoxy-7-(3-(pyrrolidin-1-yl)propoxy)quinazolin-4-yl)amino)piperidin-1-yl)butanamido)dodecanamido)-3,3-dimethylbutanoyl)-4-hydroxy-N-(4-(4-methylthiazol-5-yl)benzyl)pyrrolidine-2-carboxamide], for which the “inhibition of GLP enzymatic activity” value at GLP [3] is reported as “similarly inhibited”. Also, on G9a [4], the “inhibition of G9a enzymatic activity” value is “similarly inhibited”.

With `COc1cc2c(NC3CCN(C(C)C)CC3)nc(N3CCC(F)(F)CC3)nc2cc1OCCCN1CCCC1` [UNC0642, reference compound], the “inhibition of GLP enzymatic activity” value at GLP [3] is listed as “similarly inhibited”. The “mRNA levels of GLP” value in the experiment on GLP mRNA is “did not significantly alter”. Besides, the “G9a degradation, in words” value on G9a [1] (K562 cells, 3 μM) is “did not degrade”. For the same compound, in the experiment on K562 cells, the “GI50 of cell growth inhibition (IC50 in the figure)” value is “unable to suppress cell proliferation”. In addition, the “inhibition of G9a enzymatic activity” value on G9a [4] is “similarly inhibited”. In addition, in the experiment on G9a mRNA, the “mRNA levels of G9a” value is “did not significantly alter”. At GLP [2] (K562 cells, 3 μM), the “GLP degradation, in words” value is listed as “did not degrade”.
